# Reference: ChEMBL document CHEMBL1144850, “Combretastatin dinitrogen-substituted stilbene analogues as tubulin-binding and vascular-disrupting agents” (J Nat Prod, 2008)
# pEC50, pIC50: −log10 of the molar value.
# Key:
# [1] = Inhibition of calf tubulin polymerization; set-up: species or system Bos taurus
# In short: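 Tubulin purified from calf brain; polymerization followed turbidimetrically at 350 nm. IC50 obtained from the data by nonlinear regression.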
# BXPC-3 = assay: Cytotoxicity against human BXPC3 cells after 48 hrs by SRB assay; format: functional
# In short: (§1)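 Cells grown in RPMI1640 with 5% fetal bovine serum were seeded and incubated 24 h, then exposed to serial dilutions for 48 h. Plates were fixed with trichloroacetic acid, stained with sulforhodamine B and read by plate reader. GI50 is the concentration giving a 50% reduction in net protein increase, calculated from optical density data.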
# MCF7 = assay: Cytotoxicity against human MCF7 cells after 48 hrs by SRB assay; format: functional; in short: as §1
# SF-268 = assay: Cytotoxicity against human SF268 cells after 48 hrs by SRB assay; format: functional; in short: as §1
# NCI-H460 = assay: Cytotoxicity against human NCIH460 cells after 48 hrs by SRB assay; format: functional; in short: as §1
# KM-20L2 = assay: Cytotoxicity against human KM20L2 cells after 48 hrs by SRB assay; format: functional; in short: as §1
# DU-145 = assay: Cytotoxicity against human DU145 cells after 48 hrs by SRB assay; format: functional; in short: as §1
# [2] = Cytotoxicity against mouse MHEC5-T cells after 1 hr by MTT assay; format: functional, cell-based
# In short: (§2)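 Mouse heart endothelioma MHEC5-T cells exposed to serial dilutions of compound; viability read by MTT reduction after incubation at 37 °C for 1 h or 5 days exposure. IC50 = concentration reducing viability by 50% versus untreated control.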
# [3] = Cytotoxicity against mouse MHEC5-T cells after 5 days by MTT assay; format: functional, cell-based; details: 120 h; in short: as §2
# Mus musculus [4] = assay: Reduction of blood flow to tumor in MHEC5-T xenografted SCID mouse at 10 mg/kg, ip after 24 hrs; format: functional; set-up: scale not given: the % may be the effect or the level left; details: route intraperitoneal
# In short: (§3)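 SCID mice bearing flank MHEC5-T tumours (cultured cells injected into right flank), dosed ip at 10 or 100 mg/kg once tumours reached 300 mm3 without necrosis. At 24 h, diluted fluorescent microbeads (1:6 in saline) injected iv via tail vein; mice killed 3 min later. 8 µm cryosections of tumour and normal organs imaged by fluorescence microscopy; three sections from three tumours per group; vehicle controls.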
# Mus musculus [5] = assay: Reduction of blood flow to tumor in MHEC5-T xenografted SCID mouse at 100 mg/kg, ip after 24 hrs; format: functional; set-up: scale not given: the % may be the effect or the level left; details: route intraperitoneal; in short: as §3
# P388 = assay: Growth inhibition of mouse P388 cells; format: functional; details: read-out: ED50 (the source's name)
Compound,pIC50 [1],"GI50 (BXPC-3; Homo sapiens, BXPC-3, 48 h) [nM]","GI50 (MCF7; Homo sapiens, MCF7, 48 h) [nM]","GI50 (SF-268; Homo sapiens, SF-268, 48 h) [nM]","GI50 (NCI-H460; Homo sapiens, NCI-H460, 48 h) [nM]","GI50 (KM-20L2; Homo sapiens, KM-20L2, 48 h) [nM]","GI50 (DU-145; Homo sapiens, DU-145, 48 h) [nM]",pIC50 [2],pIC50 [3],GI50 (BXPC-3) [nM],GI50 (MCF7) [nM],GI50 (SF-268) [nM],GI50 (NCI-H460) [nM],GI50 (KM-20L2) [nM],GI50 (DU-145) [nM],Activity (Mus musculus [4]) [%],Activity (Mus musculus [5]) [%],pEC50 (P388)
COc1cc([N+](=O)[O-])c(/C=C\c2cc(OC)c(OC)c(OC)c2)cc1N,< 4.40,2700,2600,2800,2500,3500,3300,,,,,,,,,,,
COc1cc(/C=C\c2ccc(OC)c([N+](=O)[O-])c2[N+](=O)[O-])cc(OC)c1OC,< 4.40,2100,2300,2500,370,330,200,,,,,,,,,,,
COc1cc([N+](=O)[O-])c(/C=C\c2cc(OC)c(OC)c(OC)c2)cc1[N+](=O)[O-],< 4.40,3600,2300,2800,3500,4600,5500,,,,,,,,,,,
COc1cc(/C=C/c2cc([N+](=O)[O-])c(OC)c([N+](=O)[O-])c2)cc(OC)c1OC,< 4.40,> 10000,> 10000,> 10000,> 10000,> 10000,> 10000,,,,,,,,,,,
COc1ccc(/C=C\c2cc(OC)c(OC)c(OC)c2)c(N)c1N [listing 1 of 2 here],5.55,,,,,,,5.62,8.37,7.9,6.2,8.3,18,25,18,40,,
COc1cc(N)c(/C=C\c2cc(OC)c(OC)c(OC)c2)cc1[N+](=O)[O-],4.51,,,,,,,4.42,< 5.85,3200,2600,2600,3600,3500,3600,0,0,
COc1cc(/C=C/c2ccc(OC)c([N+](=O)[O-])c2[N+](=O)[O-])cc(OC)c1OC,< 4.40,> 10000,> 10000,> 10000,> 10000,> 10000,> 10000,,,,,,,,,,,
COc1cc([N+](=O)[O-])c(/C=C/c2cc(OC)c(OC)c(OC)c2)cc1[N+](=O)[O-],< 4.40,> 10000,2500,1700,> 10000,> 10000,> 10000,,,,,,,,,,,
COc1cc(N)c(/C=C\c2cc(OC)c(OC)c(OC)c2)cc1[N+](=O)[O-].Cl,,,1500,,4300,,3500,,,1200,,1200,,980,,0,13.7,5.18
COc1cc(/C=C\c2cc(N)c(OC)c(N)c2)cc(OC)c1OC.Cl.Cl,< 4.40,,,,,,,< 4.35,< 5.85,,,,,,,0,6,
COc1cc(/C=C\c2cc([N+](=O)[O-])c(OC)c([N+](=O)[O-])c2)cc(OC)c1OC,5.13,790,410,680,370,520,260,,,,,,,,,,,
COc1cc(/C=C\c2cc(NC(=O)[C@@H](N)CO)c(OC)c(NC(=O)[C@@H](N)CO)c2)cc(OC)c1OC,< 4.40,,,,,,,,,,,,,,,,,
COc1cc(/C=C\c2cc(N)c(OC)c(N)c2)cc(OC)c1OC,,1500,1500,1500,2400,1100,2100,,,,,,,,,3.1,4.6,5.28
COc1ccc(/C=C\c2cc(OC)c(OC)c(OC)c2)c(N)c1N [listing 2 of 2 here],5.74,14,11,11,9,19,12,,,,,,,,,,,
COc1cc(N)c(/C=C\c2cc(OC)c(OC)c(OC)c2)cc1N,4.85,1000,610,550,380,440,330,,,,,,,,,,,
COc1cc(/C=C\c2ccc(OC)c(OP(=O)([O-])[O-])c2OP(=O)([O-])[O-])cc(OC)c1OC.[Na+].[Na+].[Na+].[Na+],,,,,,,,5.49,8.34,,,,,,,70,99,> 8.00
COc1ccc(/C=C\c2cc(OC)c(OC)c(OC)c2)cc1O [COMBRETASTATIN A4],,390,,,0.6,340,0.8,,,,,,,,,,,
COc1ccc(/C=C\c2cc(OC)c(OC)c(OC)c2)c(O)c1O [COMBRETASTATIN A-1],5.72,4400,,,740,61,170,,,,,,,,,,,
COc1ccc(/C=C\c2cc(OC)c(OC)c(OC)c2)cc1OP(=O)([O-])[O-].[Na+].[Na+] [FOSBRETABULIN DISODIUM],,,,,,,,6.10,8.70,,,,,,,10,88,9.40
